This is an account of results in ChEMBL document CHEMBL4402562, “Discovery of Novel Peptidomimetic Boronate ClpP Inhibitors with Noncanonical Enzyme Mechanism as Potent Virulence Blockers in Vitro and in Vivo” (J Med Chem, 2020).

The IC50 is the concentration that inhibits the measured activity by half. Higher therefore signals weaker potency.

Each structure is given as a SMILES string. Active and inactive are the calls of the source. The rule behind the calls is not given here.

The target of experiment [1] is T1, ATP-dependent Clp protease proteolytic subunit (Staphylococcus aureus (strain NCTC 8325), UniProt Q2G036).
T1 sequence (Q2G036 whole entry): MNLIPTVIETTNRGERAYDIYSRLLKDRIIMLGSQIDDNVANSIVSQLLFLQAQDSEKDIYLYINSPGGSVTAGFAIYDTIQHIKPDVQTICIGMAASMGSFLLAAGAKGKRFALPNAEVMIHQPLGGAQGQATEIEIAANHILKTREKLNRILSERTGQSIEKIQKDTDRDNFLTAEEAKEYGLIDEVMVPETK
Description: Inhibition of N-terminal His6-sumo-tagged full length Staphylococcus aureus ClpP expressed in Escherichia coli […] pre-incubated for 10 mins before Suc-LY-AMC addition and measured after 1 hr by fluorescence based assay. The procedure, abridged:
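SaClpP (1 μM monomer) in 100 mM Hepes pH 7.0, 100 mM NaCl. Preincubated 10 min at RT with inhibitor, two-fold dilutions over 8 steps from 100 μM. Suc-LY-AMC at 200 μM, 380/440 nm recorded for 1 h at 37 °C, slopes normalized to DMSO. For kinact/Ki, inhibitor premixed with substrate and reaction started by enzyme, fitted by least squares. Thrice, triplicate wells.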

Another experiment has as its system Staphylococcus aureus. The experiment in a line: Antivirulence activity against methicillin-resistant Staphylococcus aureus ATCC 33591 infected in BALB/c mouse model of skin abscess assessed as reduction in kidney histopathological changes at 1.5 to 3 mg/kg injected into shaved area of skin once daily for 4 days measured after 12 hrs post last dose by hematoxylin and eosin staining based optical microscopy. The format is functional, organism-based. The procedure, abridged:
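Same MRSA ATCC 33591 skin-abscess model in female BALB/c mice (n=5/group), 40 µL compound at 1.5 or 3 mg/kg injected into the infected shaved skin once daily for 4 days. On day 4 infected skin and heart, liver, spleen, lung, kidney fixed in 4% paraformaldehyde, embedded, sectioned, H&E stained and examined by microscopy; PBS-treated uninfected and vehicle controls.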

Take `CC(C)C[C@H](NC(=O)[C@H](Cc1c[nH]c2ccccc12)NC(=O)c1cc(Cl)ccc1Cl)B(O)O`: it took 900 nM to reach half-maximal inhibition in experiment [1] (IC50). For the same molecule, the result in the experiment on Staphylococcus aureus was Active.
